Assay results: ChEMBL document CHEMBL1144182, “Antimicrobial and cytotoxic arylazoenamines. Part III: antiviral activity of selected classes of arylazoenamines” (Bioorg Med Chem, 2008)
The source made the active and inactive calls. No rule for the calls is given here.

Experiments:
Vaccinia virus = test: Antiviral activity against VV infected in Vero76 cells assessed as reduction in virus plaque formation after 4 days by MTT assay; assay type: functional, organism-based; conditions: Orthopoxvirus vaccinia; Vero 76
[1] = system: Human immunodeficiency virus 1; test: Antiviral activity against HIV1 infected in MT4 cells assessed as virus-induced cytopathogenicity after 4 days; assay type: functional, organism-based
[2] = Cytotoxicity against mock-infected african green monkey Vero76 cells assessed as reduction in cell viability after 96 hrs by MTT assay; assay type: cell-based, Vero; conditions: chlorocebus sabaeus
Coxsackievirus B2 = test: Antiviral activity against CVB2 infected in Vero76 cells assessed as reduction in virus plaque formation after 4 days by MTT assay; assay type: functional, organism-based; conditions: Enterovirus B, Vero 76, 96 h
[3] = Cytotoxicity against mock-infected human MT4 cells assessed as reduction in cell viability after 96 hrs by MTT assay; assay type: cell-based
Method in brief: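 Exponentially growing MT-4 cells seeded at 1 × 10^5 cells/mL in RPMI-1640 with 10% FCS, penicillin and streptomycin, with or without serial compound dilutions. Incubated at 37 °C, 5% CO2; viability read by MTT after 96 h. CC50 is the concentration reducing mock-infected cell viability by 50%.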

Poliovirus 1 = test: Antiviral activity against Sb1 virus infected in Vero76 cells assessed as reduction in virus plaque formation after 4 days by MTT assay; assay type: functional, organism-based; conditions: Enterovirus C, Sabin, Vero 76, 96 h
[4] = system: Respiratory syncytial virus; test: Antiviral activity against RSV infected in Vero76 cells assessed as reduction in virus plaque formation after 4 days by MTT assay; assay type: functional, organism-based; conditions: human respiratory syncytial virus, Vero 76, 96 h
[5] = Cytotoxicity against mock-infected BHK cells assessed as reduction in cell viability after 96 hrs by MTT assay; assay type: cell-based, Mesocricetus auratus; conditions: hamster
Method in brief: (§1)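 Cytotoxicity run in parallel with the antiviral assays. MDBK seeded at 6 × 10^5 and BHK at 1 × 10^6 cells/mL in maintenance medium with or without serial compound dilutions. Incubated 48–96 h at 37 °C, 5% CO2, then viability read by MTT. CC50 is the concentration reducing mock-infected cell viability by 50%.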

Yellow fever virus = test: Antiviral activity against YFV infected in BHK21 cells assessed as protection against virus-induced cytopathogenicity after 4 days by MTT assay; assay type: functional, organism-based; conditions: BHK-21, 96 h
Method in brief: (§2)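 MDBK (BVDV) or BHK-21 (YFV) cells were seeded at 3 × 10^4 or 5 × 10^4 cells/well respectively and grown overnight to confluent monolayers at 37 °C in 5% CO2. Monolayers were infected at m.o.i. 0.01 in serum-free medium. After 1 h, MEM Earle's with 1% FCS was added, with or without serial compound dilutions. After 3–4 days at 37 °C, viability was read by MTT. EC50 was taken as 50% protection from virus-induced cytopathogenicity.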

[6] = Cytotoxicity against mock-infected MDBK cells assessed as reduction in cell viability after 96 hrs by MTT assay; assay type: cell-based, Bos taurus; conditions: cattle; method in brief: as §1
[7] = system: Bovine viral diarrhea virus 1; test: Antiviral activity against BVDV infected in MDBK cells assessed as protection against virus-induced cytopathogenicity after 4 days by MTT assay; assay type: functional, organism-based; conditions: Bovine viral diarrhea virus isolates and strains, 96 h; method in brief: as §2
[8] = system: Vesicular stomatitis virus; test: Antiviral activity against VSV infected in Vero76 cells assessed as reduction in virus plaque formation after 4 days by MTT assay; assay type: functional, organism-based; conditions: Vero 76

Row | SMILES | Activity (Vaccinia virus) | Activity [1] | CC50 at 96 h [2] [µM] | EC50 (Coxsackievirus B2) [µM] | CC50 at 96 h [3] [µM] | EC50 (Poliovirus 1) [µM] | EC50 [4] [µM] | CC50 at 96 h [5] [µM] | EC50 (Yellow fever virus) [µM] | CC50 at 96 h [6] [µM] | EC50 [7] [µM] | Activity [8]
1 | Brc1ccc(/N=N\C2=C3CCCCN3CCC2)cc1 | inactive | inactive | 92 | 10 | 27 | > 92 | > 92 | 62 | ≥ 62 | 59 | > 59 | inactive
2 | CN1C=C(/N=N/c2ccccc2)CCC1 | inactive | inactive | ≥ 100 | > 100 | > 100 | > 100 | 75 | > 100 | > 100 | > 100 | > 100 | inactive
3 | CN1CCC/C1=C\N=N\c1ccc(Br)c(C(F)(F)F)c1 | inactive | inactive | ≥ 100 | 100 | 24 | 60 | > 100 | > 100 | > 100 | > 100 | 46 | inactive
4 | CN1CCC/C1=C\N=N\c1cccc([N+](=O)[O-])c1 | inactive | inactive | > 100 | > 100 | 25 | > 100 | > 100 | > 100 | > 100 | > 100 | 5.5 | inactive
5 | Cc1ccc(/N=N/C=C2\CCCN2Cc2ccccc2)cc1 | inactive | inactive | 50 | 8 | 10 | > 50 | > 50 | 25 | > 25 | 22 | > 22 | inactive
6 | c1ccc2c(/N=N\C3=C4CCCN4CCC3)cccc2c1 | inactive | inactive | 90 | 44 | 18 | > 90 | > 90 | 51 | > 51 | 91 | 3.5 | inactive
7 | O=[N+]([O-])c1cccc(/N=N\C2=C3CCCN3CCC2)c1 | inactive | inactive | > 100 | 54 | > 100 | 60 | > 100 | 95 | > 95 | 68 | > 68 | inactive
8 | O=[N+]([O-])c1cc(/N=N\C2=C3CCCCN3CCC2)ccc1Cl | inactive | inactive | 100 | 51 | 33 | > 100 | 75 | 10 | > 10 | 18 | 18 | inactive
9 | Clc1ccc(/N=N/C=C2\CCCN2Cc2ccccc2)cc1 | inactive | inactive | 70 | 23 | 17 | > 70 | > 70 | 20 | > 20 | 18 | > 18 | inactive
10 | C(=C\N1CCN(c2ncccn2)CC1)/N=N/c1ccccc1 | inactive | inactive | 55 | 0.9 | 17 | > 55 | 5 | 100 | > 100 | 10 | > 10 | inactive
